Results on seven compounds are retold here after ChEMBL document CHEMBL1149435, “Inactivation of S-adenosyl-L-homocysteine hydrolase by 6'-cyano-5',6'-didehydro-6'-deoxyhomoadenosine and 6'-chloro-6'-cyano-5',6'-didehydro-6'-deoxyhomoadenosine. Antiviral and cytotoxic effects” (J Med Chem, 2006).

For experiment [1], the system named is Human alphaherpesvirus 3. As to the kind of experiment: Antiviral activity against TK+ VZV OKA in human embryonic lung cells. Type of experiment: functional, organism-based. Particulars: Human alphaherpesvirus 3, OKA.
Experiment [2] concerns HEL. Nature of the experiment: Cytotoxicity against HEL cells. Type of experiment: functional. The following applies: Homo sapiens. A digest of the protocol:
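Cytotoxicity was measured in human embryonic lung cells as inhibition of cell growth. CC50 is the concentration, in µg/mL, that reduced cell growth by 50%.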

In experiment [3] the test system is Cytomegalovirus. Nature of the experiment: Antiviral activity against Cytomegalovirus Davis in human embryonic lung cells. Particulars: Human betaherpesvirus 5, Davis. Type of experiment: functional, organism-based. The method, boiled down:
(§1)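 Human embryonic lung cell cultures were infected with cytomegalovirus, and the effect on viral plaque formation was scored. EC50 is the concentration, in µg/mL, that reduced virus plaque formation by 50%.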

Experiment [4] has as its system Cytomegalovirus. As to the kind of experiment: Antiviral activity against Cytomegalovirus AD169 in human embryonic lung cells. In kind it is functional, organism-based. Particulars: Human betaherpesvirus 5, AD169, lung. The method, boiled down: as §1
The test system of experiment [5] is HEL. As to the kind of experiment: Cytotoxicity as determined by alteration in the cell morphology of HEL cells. In kind it is functional. Particulars: Homo sapiens. A digest of the protocol:
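Human embryonic lung cells were examined by microscope for changes in morphology. MCC is the minimum concentration, in µg/mL, that caused a microscopically detectable alteration of cell morphology.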

The subject of experiment [6] is Human alphaherpesvirus 3. Nature of the experiment: Antiviral activity against TK- VZV 07/10 in human embryonic lung cells. In kind it is functional, organism-based. Particulars: Human alphaherpesvirus 3, 07/10, lung.
Experiment [7] concerns the target Adenosylhomocysteinase (Homo sapiens, UniProt P23526). Nature of the experiment: Inhibitory activity against AdoHcy Hydrolase. A digest of the protocol: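 Purified recombinant placental AdoHcy hydrolase was preincubated with inhibitor at several concentrations in assay buffer at 37 °C. Remaining activity was measured in the synthetic direction. Ki and kinact came from the Kitz–Wilson method. […] Irreversibility was checked by 24 h dialysis.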

Values after ≈ are worked out from the molar mass of the structure shown.

By EC50 is commonly meant the midpoint of the concentration-response curve. Lower therefore signals higher potency in that assay. Usually CC50 stands for the concentration at which the toxic effect on the cells reaches its halfway point. A high value points to better tolerance by the cells. Usually Ki stands for the dissociation constant of the complex between target and ligand, obtained from inhibition or displacement. Low values mean a stronger hold on the target, high ones a looser hold on the target.

Chain of Adenosylhomocysteinase (P23526 whole entry): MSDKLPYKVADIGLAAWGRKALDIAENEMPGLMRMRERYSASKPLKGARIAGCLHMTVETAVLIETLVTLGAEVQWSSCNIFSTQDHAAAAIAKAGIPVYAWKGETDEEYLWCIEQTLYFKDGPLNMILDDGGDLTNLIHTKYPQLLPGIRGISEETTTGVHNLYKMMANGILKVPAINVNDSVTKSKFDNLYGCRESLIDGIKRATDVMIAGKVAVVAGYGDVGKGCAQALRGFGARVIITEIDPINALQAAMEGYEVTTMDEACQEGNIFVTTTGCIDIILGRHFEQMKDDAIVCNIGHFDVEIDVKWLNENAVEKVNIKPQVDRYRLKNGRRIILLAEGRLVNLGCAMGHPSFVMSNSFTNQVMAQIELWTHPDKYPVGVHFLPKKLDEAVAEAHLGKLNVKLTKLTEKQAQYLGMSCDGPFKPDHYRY

Regarding `N#C/C=C\[C@H]1O[C@@H](n2cnc3c(N)ncnc32)[C@H](O)[C@@H]1O`, the EC50 in experiment [1], in experiment [3], in experiment [4] and in experiment [6] was above 20 mg/L in each case. In addition, in experiment [2], the CC50 is above 20 mg/L. The MCC in experiment [5] came to 100 µg/mL.
Turning to `N#C/C=C/[C@H]1O[C@@H](n2cnc3c(N)ncnc32)[C@H](O)[C@@H]1O`, the EC50 in experiment [1], in experiment [3], in experiment [4] and in experiment [6] was above 20 mg/L in each case. Further, the CC50 in experiment [2] stood at 11 mg/L (≈ 38.2 µM). In experiment [5], this compound showed an MCC of at least 20 µg/mL.
Turning to `N#C/C(Cl)=C\[C@H]1O[C@@H](n2cnc3c(N)ncnc32)[C@H](O)[C@@H]1O`, the EC50 was 11 mg/L (≈ 34.1 µM) in experiment [1], above 20 mg/L in experiment [3], above 20 mg/L in experiment [4] and 17 mg/L (≈ 52.7 µM) in experiment [6]. The compound further gave a CC50 in experiment [2] of 1.2 mg/L (≈ 3.72 µM). The Ki in experiment [7] was 17 µM. In addition, the MCC in experiment [5] turned out to be 100 µg/mL.
On to `Nc1nc2c(ncn2COCCO)c(=O)[nH]1` [ACYCLOVIR], for which the midpoint of cytotoxicity in experiment [2], the CC50, lay at 118 mg/L (≈ 524 µM). Also, in experiment [5], the MCC is above 400 µg/mL.
In the case of `O=c1[nH]c(=O)n([C@H]2C[C@H](O)[C@@H](CO)O2)cc1/C=C/Br` [BRIVUDINE], the EC50 was determined as 0.0051 mg/L (≈ 0.0153 µM) in experiment [1] and 149 mg/L (≈ 447 µM) in experiment [6]. Also, the CC50 in experiment [2] was above 200 mg/L. Moreover, in experiment [5], the MCC is above 400 µg/mL.
Turning to `Nc1ccn(C[C@@H](CO)OCP(=O)(O)O)c(=O)n1.O.O` [CIDOFOVIR], the CC50 in experiment [2] was found to be 23 mg/L. Further, the EC50 in experiment [3] turned out to be 0.64 mg/L; in experiment [4], 0.49 mg/L. In experiment [5], this compound had an MCC of at least 400 µg/mL.
Taken in the same sequence, the figures for `Nc1nc2c(ncn2COC(CO)CO)c(=O)[nH]1` [GANCICLOVIR] were 34 mg/L (≈ 133 µM), 3.2 mg/L (≈ 12.5 µM), 3.2 mg/L (≈ 12.5 µM) and at least 400 µg/mL.
